# Reference: ChEMBL document CHEMBL1157554, “Biomimetic synthesis and anti-HIV activity of dimeric phloroglucinols” (Bioorg Med Chem, 2010)
# What was measured:
# [1] = Cytotoxicity against GFP expressing human CEM cells assessed as maximal non-toxic concentration after 48 to 72 hrs by MTT assay; assay type: cell-based, CCRF-CEM
# Method in brief: (§1)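 MTT assay on uninfected CEM-GFP cells seeded at 2 × 10⁴ cells/well. Samples were added at various concentrations, with untreated or vehicle-treated controls, and incubated 48–72 h. Formazan was solubilized and absorbance read at 540 nm. Non-toxic concentrations were carried into antiviral screening. CC50 was from triplicate determinations.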
# [2] = test system: Human immunodeficiency virus 1; test: Antiviral activity against HIV1 NL4-3 infected in GFP expressing human CEM cells assessed as inhibition of viral p24 antigen production at non-toxic concentration after 7 days postinfection by ELISA; assay type: functional, CCRF-CEM
# Method in brief: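 CEM-GFP reporter T cells infected with HIV-1 NL4.3 at MOI 0.05 and cultured with samples at the highest non-toxic concentration. Virus production was measured in culture supernatant on day 7 post-infection by p24 antigen capture ELISA.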
# [3] = test system: Human immunodeficiency virus 1; test: Antiviral activity against HIV1 NL4-3 infected in GFP expressing human CEM cells assessed as inhibition of viral infection measured after 9 days postinfection by microfluorometry; assay type: functional, organism-based; conditions: Human immunodeficiency virus 1, NL4-3, CCRF-CEM, 216 h
# Method in brief: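 CEM-GFP human CD4+ T cells, which carry an integrated LTR-driven GFP reporter, infected with HIV-1 NL4.3 at MOI 0.05. Cells were incubated with samples for up to 9 days post-infection. Infection was followed by GFP fluorescence microscopy, and screening inhibition was quantified by GFP microfluorometry. IC50 is the concentration giving 50% inhibition of infected cells (n = 3).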
# [4] = Cytotoxicity against GFP expressing human CEM cells after 48 to 72 hrs by MTT assay; assay type: cell-based, CCRF-CEM; method in brief: as §1
# [5] = molecular target: Human immunodeficiency virus type 1 reverse transcriptase (Human immunodeficiency virus 1) (UniProt Q72547); test: Inhibition of HIV1 reverse transcriptase at 20 ug/mL by EIA
# [6] = test system: Human immunodeficiency virus; test: Inhibition of HIV reverse transcriptase at 25 ug/mL
# [7] = molecular target: Human immunodeficiency virus type 1 reverse transcriptase (Human immunodeficiency virus 1, UniProt Q72547); test: Inhibition of HIV1 reverse transcriptase by EIA
Structure (SMILES),MNTC [1] [µM],inhibition (INH) [2] [%],IC50 [3] [µM],CC50 [4] [µM],inhibition [5] [%],inhibition [6] [%],EC50 [7] [µM]
CC(=O)c1c(O)c(C(C)=O)c(O)c(C(CCc2ccccc2)c2c(O)c(C(C)=O)c(O)c(C(C)=O)c2O)c1O,1.87,16,,,,,
CC(=O)c1c(O)c(C(C)=O)c(O)c(C(c2ccc(N(C)C)cc2)c2c(O)c(C(C)=O)c(O)c(C(C)=O)c2O)c1O,9.07,60.6,6.06,22.1,13.4,,
Cc1cn([C@H]2C[C@H](N=[N+]=[N-])[C@@H](CO)O2)c(=O)[nH]c1=O [ZIDOVUDINE],5,89.75,,24.1,,,
CC(=O)c1c(O)c(C(C)=O)c(O)c(C(c2ccc(O)cc2)c2c(O)c(C(C)=O)c(O)c(C(C)=O)c2O)c1O,14.3,56,,,,,
COc1c(C)c(O)c(C(C)=O)c(O)c1Cc1c(O)c(CC=C(C)C)c(O)c(C(C)=O)c1O,,,,,,90,
CC(C)CC(=O)c1c(O)c(Cc2c(O)c(C(=O)CC(C)C)c(O)c(C(=O)CC(C)C)c2O)c(O)c(C(=O)CC(C)C)c1O,0.17,0,,,,,
CC(C)CC(=O)c1c(O)c(C(=O)CC(C)C)c(O)c(C(CCc2ccccc2)c2c(O)c(C(=O)CC(C)C)c(O)c(C(=O)CC(C)C)c2O)c1O,0.71,15,,,,,
CC(C)C(=O)c1c(O)c(Cc2c(O)c(C(=O)C(C)C)c(O)c(C(=O)C(C)C)c2O)c(O)c(C(=O)C(C)C)c1O,0.09,0,,,,,
CC(C)CC(=O)c1c(O)c(C(=O)CC(C)C)c(O)c(C(c2ccco2)c2c(O)c(C(=O)CC(C)C)c(O)c(C(=O)CC(C)C)c2O)c1O,3.75,56.8,,,,,
CC(C)CC(=O)c1c(O)c(C=O)c(O)c(C(c2ccc(OCc3ccccc3)cc2)c2c(O)c(C=O)c(O)c(C(=O)CC(C)C)c2O)c1O,7.46,0,,,,,
CC(=O)c1c(O)c(C(C)=O)c(O)c(C(c2ccco2)c2c(O)c(C(C)=O)c(O)c(C(C)=O)c2O)c1O,15.1,73,6.75,61.2,16.2,,
CC(C)CC(=O)c1c(O)c(C(=O)CC(C)C)c(O)c(C(c2ccc(O)cc2)c2c(O)c(C(=O)CC(C)C)c(O)c(C(=O)CC(C)C)c2O)c1O,1.45,15.6,,,,,
CC(C)CC(=O)c1c(O)c(C(=O)CC(C)C)c(O)c(C(c2ccc3c(c2)OCO3)c2c(O)c(C(=O)CC(C)C)c(O)c(C(=O)CC(C)C)c2O)c1O,2.77,13.9,,,,,
CCC(c1c(O)c(C(C)=O)c(O)c(C(C)=O)c1O)c1c(O)c(C(C)=O)c(O)c(C(C)=O)c1O,2.17,17.5,,,,,
CC(C)CC(=O)c1c(O)c(C=O)c(O)c(Cc2c(O)c(C=O)c(O)c(C(=O)CC(C)C)c2O)c1O,4.1,0,,,,,
CC(C)CC(=O)c1c(O)c(C(=O)CC(C)C)c(O)c(C(c2ccccn2)c2c(O)c(C(=O)CC(C)C)c(O)c(C(=O)CC(C)C)c2O)c1O,7.39,64.7,3.37,38.1,0,,
CC(C)CC(=O)c1c(O)c(C=O)c(O)c(C(c2ccccn2)c2c(O)c(C=O)c(O)c(C(=O)CC(C)C)c2O)c1O,15.9,26.9,,,,,
CC(=O)c1c(O)c(C(C)=O)c(O)c(C(c2c(O)c(C(C)=O)c(O)c(C(C)=O)c2O)c2ccnc3ccccc23)c1O,35.8,71.1,18.6,93.4,80.5,,0.47
CC(=O)c1c(O)c(C(C)=O)c(O)c(C(c2c(O)c(C(C)=O)c(O)c(C(C)=O)c2O)C2CCCCC2)c1O,9.73,78.5,4.09,58.9,0,,
CC(C)CC(=O)c1c(O)c(C(=O)CC(C)C)c(O)c(C(c2ccc(OCc3ccccc3)cc2)c2c(O)c(C(=O)CC(C)C)c(O)c(C(=O)CC(C)C)c2O)c1O,5.75,70,2.71,24,87.8,,1.03
CC(C)CC(=O)c1c(O)c(C(=O)CC(C)C)c(O)c(C(c2ccccc2)c2c(O)c(C(=O)CC(C)C)c(O)c(C(=O)CC(C)C)c2O)c1O,0.74,66.5,0.28,3.15,4.61,,
CC(=O)c1c(O)c(Cc2c(O)c(C(C)=O)c(O)c(C(C)=O)c2O)c(O)c(C(C)=O)c1O,0.23,0,,,,,
CC(C)CC(=O)c1c(O)c(C(=O)CC(C)C)c(O)c(C(c2c(O)c(C(=O)CC(C)C)c(O)c(C(=O)CC(C)C)c2O)c2ccnc3ccccc23)c1O,3.44,30.1,,,,,
